Measured values published in ChEMBL document CHEMBL1131623, “Newly synthesized L-enantiomers of 3'-fluoro-modified beta-2'-deoxyribonucleoside 5'-triphosphates inhibit hepatitis B DNA polymerases but not the five cellular DNA polymerases alpha, beta, gamma, delta, and epsilon nor HIV-1 reverse transcriptase” (J Med Chem, 1998).

Key:
[1] = system: Hepatitis B virus; experiment: Compound was evaluated for 50% inhibition of HBV polymerases (Hepatitis B virus); assay type: functional, organism-based
Summary of the method: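 Endogenous polymerase in virions pelleted from HBV- or DHBV-positive sera, resuspended in PBS and lysed with 2-mercaptoethanol/Nonidet P-40. Run 60 min at 37 °C in 50 mM Tris-HCl pH 8.1, 60 mM KCl, 40 mM MgCl2. Substrates were 100 μM each of the three unlabeled dNTPs plus 0.4 μM [3H]TTP or [3H]dCTP, chosen by analogue type.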

[2] = Compound was evaluated for the inhibition of cellular DNA polymerase (delta)
Summary of the method: (§1)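 Calf thymus pols δ and ε (0.05 unit), 30 min at 37 °C, in 50 mM Bis-Tris pH 6.5, 6 mM MgCl2, 1 mM DTT, 250 μg/mL BSA. Templates were 3.5 μM poly(dA)·oligo(dT)15 with 10 μM [3H]TTP, or activated DNA with [3H]dCTP for dCTP analogues. δ assays also received recombinant PCNA at 10 μg/mL.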

[3] = molecular target: DNA polymerase beta (Homo sapiens, UniProt P06746); experiment: Compound was evaluated for the inhibition of cellular DNA polymerase (beta)
Summary of the method: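 HeLa-derived pol β (0.25 unit), 15 min at 37 °C, in 50 mM Tris-HCl pH 8.7, 100 mM KCl, 10 mM MgCl2, 1 mM DTT, 0.4 mg/mL BSA. TTP analogues were tested on poly(dA)·oligo(dT)15 with [3H]TTP. dCTP analogues used activated DNA, [3H]dCTP and the other three dNTPs. Read-out was [3H] incorporation.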

[4] = molecular target: Human immunodeficiency virus type 1 reverse transcriptase (Human immunodeficiency virus 1, UniProt Q72547); experiment: Compound was evaluated for 50% inhibition of HIV-RT (HIV reverse transcriptase)
[5] = molecular target: T1, DNA polymerase alpha catalytic subunit (Homo sapiens, UniProt P09884); experiment: Compound was evaluated for the inhibition of cellular DNA polymerase (alpha)
T1 sequence (P09884 whole entry): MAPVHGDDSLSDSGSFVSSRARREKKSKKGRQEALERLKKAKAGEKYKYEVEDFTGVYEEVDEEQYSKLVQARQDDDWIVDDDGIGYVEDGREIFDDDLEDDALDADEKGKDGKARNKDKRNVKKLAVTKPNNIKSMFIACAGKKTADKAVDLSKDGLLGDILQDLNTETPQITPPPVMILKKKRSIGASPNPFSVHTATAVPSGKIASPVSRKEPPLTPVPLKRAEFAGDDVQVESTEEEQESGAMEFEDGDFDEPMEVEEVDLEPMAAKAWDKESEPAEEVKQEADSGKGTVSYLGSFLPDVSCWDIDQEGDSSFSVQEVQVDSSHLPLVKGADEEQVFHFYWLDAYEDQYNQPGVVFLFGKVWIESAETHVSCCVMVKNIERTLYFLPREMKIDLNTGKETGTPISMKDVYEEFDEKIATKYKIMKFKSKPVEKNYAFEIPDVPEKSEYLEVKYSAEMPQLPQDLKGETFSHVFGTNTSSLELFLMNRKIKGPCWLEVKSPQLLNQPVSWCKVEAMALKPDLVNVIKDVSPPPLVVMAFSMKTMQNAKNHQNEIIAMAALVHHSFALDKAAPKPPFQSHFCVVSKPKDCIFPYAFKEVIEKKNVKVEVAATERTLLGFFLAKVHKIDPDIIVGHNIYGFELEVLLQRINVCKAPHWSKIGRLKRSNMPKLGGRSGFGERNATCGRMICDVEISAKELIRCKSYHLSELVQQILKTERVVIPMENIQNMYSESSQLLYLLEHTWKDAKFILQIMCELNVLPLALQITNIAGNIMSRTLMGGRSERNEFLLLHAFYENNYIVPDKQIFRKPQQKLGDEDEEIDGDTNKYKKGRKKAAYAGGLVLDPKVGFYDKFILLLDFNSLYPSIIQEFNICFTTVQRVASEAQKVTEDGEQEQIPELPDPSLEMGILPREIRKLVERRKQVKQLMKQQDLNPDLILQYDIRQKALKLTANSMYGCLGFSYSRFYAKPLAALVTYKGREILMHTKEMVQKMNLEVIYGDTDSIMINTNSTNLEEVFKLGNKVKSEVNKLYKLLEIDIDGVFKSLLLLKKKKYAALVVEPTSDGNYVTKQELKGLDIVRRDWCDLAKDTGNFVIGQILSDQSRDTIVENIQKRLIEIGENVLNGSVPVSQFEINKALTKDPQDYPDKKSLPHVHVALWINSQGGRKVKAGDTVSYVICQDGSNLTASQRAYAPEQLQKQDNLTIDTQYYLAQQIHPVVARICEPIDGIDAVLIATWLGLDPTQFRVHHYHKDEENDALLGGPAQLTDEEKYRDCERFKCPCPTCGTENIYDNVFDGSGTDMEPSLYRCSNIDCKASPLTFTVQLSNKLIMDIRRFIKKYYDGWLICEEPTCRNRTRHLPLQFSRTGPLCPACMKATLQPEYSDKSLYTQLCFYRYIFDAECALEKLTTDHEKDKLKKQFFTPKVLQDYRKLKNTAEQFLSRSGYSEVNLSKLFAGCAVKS

[6] = molecular target: T2, DNA polymerase subunit gamma-1 (Homo sapiens, UniProt P54098); experiment: Compound was evaluated for the inhibition of cellular DNA polymerase (gamma)
T2 sequence (P54098 whole entry): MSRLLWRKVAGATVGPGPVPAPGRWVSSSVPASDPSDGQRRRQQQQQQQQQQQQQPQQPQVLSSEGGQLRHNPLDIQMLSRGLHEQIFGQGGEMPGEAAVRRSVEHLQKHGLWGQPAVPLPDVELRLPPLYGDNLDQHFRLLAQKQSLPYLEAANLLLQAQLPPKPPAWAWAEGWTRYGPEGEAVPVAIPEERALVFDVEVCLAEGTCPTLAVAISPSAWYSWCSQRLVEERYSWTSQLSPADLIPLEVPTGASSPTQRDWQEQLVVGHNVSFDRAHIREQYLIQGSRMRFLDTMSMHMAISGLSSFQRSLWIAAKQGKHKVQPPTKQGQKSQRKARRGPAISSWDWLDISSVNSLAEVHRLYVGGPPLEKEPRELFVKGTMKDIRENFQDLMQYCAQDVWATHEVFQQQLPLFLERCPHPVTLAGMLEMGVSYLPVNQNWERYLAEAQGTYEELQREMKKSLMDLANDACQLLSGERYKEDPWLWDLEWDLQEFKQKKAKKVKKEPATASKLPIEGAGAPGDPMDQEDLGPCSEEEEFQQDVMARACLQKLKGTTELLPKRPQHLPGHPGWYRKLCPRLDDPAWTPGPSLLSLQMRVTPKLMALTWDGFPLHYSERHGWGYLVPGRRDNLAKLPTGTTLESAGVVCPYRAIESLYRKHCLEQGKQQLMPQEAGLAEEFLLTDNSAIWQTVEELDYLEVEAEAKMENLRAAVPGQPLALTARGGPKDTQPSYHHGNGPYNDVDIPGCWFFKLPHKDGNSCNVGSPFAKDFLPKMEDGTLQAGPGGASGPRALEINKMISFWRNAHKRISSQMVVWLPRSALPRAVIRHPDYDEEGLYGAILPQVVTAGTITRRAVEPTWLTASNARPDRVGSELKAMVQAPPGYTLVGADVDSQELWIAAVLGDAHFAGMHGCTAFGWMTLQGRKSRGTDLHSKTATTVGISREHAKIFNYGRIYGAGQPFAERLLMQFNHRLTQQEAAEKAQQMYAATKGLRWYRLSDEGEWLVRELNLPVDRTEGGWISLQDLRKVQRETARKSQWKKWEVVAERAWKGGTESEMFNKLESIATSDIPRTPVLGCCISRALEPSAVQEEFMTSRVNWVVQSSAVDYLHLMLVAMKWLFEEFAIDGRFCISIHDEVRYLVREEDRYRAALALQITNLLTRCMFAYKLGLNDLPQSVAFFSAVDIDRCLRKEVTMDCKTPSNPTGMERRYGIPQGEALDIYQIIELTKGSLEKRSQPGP

[7] = system: Nucleic Acid; experiment: Compound was evaluated for the inhibition of cellular DNA polymerase (epsilon); assay type: nucleic-acid assay; details: Bos taurus; summary of the method: as §1

Row | Structure (SMILES) | IC50 [1] [µM] | IC50 [2] [µM] | IC50 [3] [µM] | IC50 [4] [µM] | IC50 [5] [µM] | IC50 [6] [µM] | IC50 ([1]; Hepatitis B virus) [µM] | IC50 [7] [µM]
1 | Cc1cn([C@@H]2C[C@@H](F)[C@H](COP(=O)(O)OP(=O)(O)OP(=O)(O)O)O2)c(=O)nc1N (stereo in doubt; 19) | 1.9 | > 200 | > 200 | > 100 | > 200 | > 50 | – | –
2 | Cc1cn([C@@H]2C[C@@H](F)[C@H](COP(=O)(O)OP(=O)(O)OP(=O)(O)O)O2)c(=O)[nH]c1=O (stereo in doubt) | 0.15 | – | 2.2 | 0.05 | – | 1.5 | – | –
3 | O=c1ccn([C@@H]2C[C@@H](F)[C@H](COP(=O)(O)OP(=O)(O)OP(=O)(O)O)O2)c(=O)[nH]1 (stereo in doubt; 17) | 35 | > 200 | > 100 | > 200 | – | > 100 | – | –
4 | Cc1cn([C@@H]2C[C@@H](F)[C@H](COP(=O)(O)OP(=O)(O)OP(=O)(O)O)O2)c(=O)[nH]c1=O (stereo in doubt; 16) | – | > 200 | > 200 | 100 | – | > 100 | 0.25 | > 100
5 | Nc1ccn([C@@H]2C[C@@H](F)[C@H](COP(=O)(O)OP(=O)(O)OP(=O)(O)O)O2)c(=O)n1 (stereo in doubt) | 0.5 | > 100 | 1 | 0.5 | – | 2 | – | –
6 | Cc1cn([C@@H]2C[C@@H](F)[C@H](COP(=O)(O)OP(=O)(O)OP(=O)(O)O)O2)c(=O)nc1N (stereo in doubt) | 0.03 | 100 | 1 | 0.6 | > 200 | 0.5 | – | > 100
7 | Nc1ccn([C@@H]2C[C@@H](F)[C@H](COP(=O)(O)OP(=O)(O)OP(=O)(O)O)O2)c(=O)n1 (stereo in doubt; 18) | 7 | > 200 | > 100 | > 100 | – | > 50 | – | > 100
8 | O=c1ccn([C@@H]2C[C@@H](F)[C@H](COP(=O)(O)OP(=O)(O)OP(=O)(O)O)O2)c(=O)[nH]1 (stereo in doubt) | – | > 100 | 3 | 0.07 | – | 3.5 | 25 | > 100
